Test results: ChEMBL document CHEMBL1130413, “Novel 3'-C/N-substituted 2',3'-beta-D-dideoxynucleosides as potential chemotherapeutic agents. 1. Thymidine derivatives: synthesis, structure, and broad spectrum antiviral properties” (J Med Chem, 1997)

What was measured:
[1] = tested on: FM3A; experiment: EC50 is the cytotoxic concentration of compound required to reduce FM3A (murine mammary carcinoma cells) cell viability by 50%.; format: functional, cell-based; conditions: Mus musculus
Outline: (§1)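 Murine L1210 or FM3A-derived cells seeded at 5 × 10^5 cells/mL with varying compound concentrations. Incubated 2 days at 37 °C in humidified CO2. Viable cells counted with a Coulter counter. Value is the concentration reducing viable cell number by 50%.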

[2] = tested on: E6SM; experiment: 50% Minimum inhibitory concentration which is required to reduce cytopathogenicity induced by (G) strain of HSV-2 virus on human E6SM cells.; format: functional
Outline: (§2)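 Confluent cell monolayers infected with 100 CCID50 virus and left 1 h for adsorption. Residual virus then removed and compound added at serial dilutions (400, 200, 100 ... µg/mL). Value is the concentration giving 50% reduction of CPE.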

[3] = tested on: CCRF-CEM; experiment: 50% effective concentration of compound which is required to protect human CEM cells against HIV-1 induced giant cell formation.; format: functional, cell-based
Outline: (§3)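 CEM cells at 250000–300000 cells/mL infected with HIV-1 (IIIB) or HIV-2 (ROD) at 100 CCID50/mL. Infected cells mixed with serial compound dilutions and incubated 4 days at 37 °C. Syncytium (giant cell) formation then scored. Values averaged over two independent experiments.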

[4] = tested on: MOLT-4; experiment: EC50 is the cytotoxic concentration of compound required to reduce Molt4/C8 (human T-lymphocyte) cell viability by 50%.; format: functional, cell-based
Outline: (§4)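 Human CEM or Molt-4 cells seeded at 7.5 × 10^5 cells/mL with varying compound concentrations. Incubated 3 days at 37 °C in humidified CO2. Viable cells counted with a Coulter counter. Value is the concentration reducing viable cell number by 50%.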

[5] = tested on: HEL; experiment: 50% Minimum inhibitory concentration which is required to reduce cytopathogenicity induced by (Lyons) strain of HSV-2 virus on human embryonic HEL cells.; format: functional; outline: as §2
[6] = tested on: HEL; experiment: 50% Minimum inhibitory concentration which is required to reduce cytopathogenicity induced by (Mc Intyre) strain of HSV-1 virus on human embryonic HEL cells.; format: functional; outline: as §2
[7] = tested on: E6SM; experiment: 50% Minimum inhibitory concentration which is required to reduce cytopathogenicity induced by TK-(B2006) strain of HSV-1 virus on human E6SM cells.; format: functional; outline: as §2
[8] = tested on: CEM-TK(-); experiment: Cytotoxic concentration which is required to reduce CEM/TK- cell viability by 50%.; format: functional; conditions: Homo sapiens
[9] = tested on: HEL; experiment: 50% Minimum inhibitory concentration which is required to reduce cytopathogenicity induced by (OKA) strain of Varicella Zoster virus on human embryonic HEL cells.; format: functional
[10] = tested on: MT4; experiment: Cytotoxic concentration which is required to reduce human MT-4 cell viability by 50%.; format: functional
[11] = tested on: CEM-TK(-); experiment: 50% effective concentration of compound which is required to protect Thymidine kinase deficient human CEM (CEM/TK-) cells against HIV-2.; format: functional, cell-based
[12] = tested on: E6SM; experiment: 50% Minimum inhibitory concentration which is required to reduce cytopathogenicity induced by (Lyons) strain of HSV-2 virus on human E6SM cells.; format: functional; outline: as §2
[13] = tested on: L1210; experiment: EC50 is the cytotoxic concentration of compound required to reduce L1210 (murine leukemia cells) cell viability by 50%.; format: functional, cell-based; conditions: Mus musculus; outline: as §1
[14] = tested on: E6SM; experiment: 50% Minimum inhibitory concentration which is required to reduce cytopathogenicity induced by (196) strain of HSV-2 virus on human E6SM cells.; format: functional; outline: as §2
[15] = tested on: MT4; experiment: 50% effective concentration of compound which is required to protect human MT-4 cells against cytopathogenicity of HIV-1.; format: functional, cell-based
[16] = tested on: FM3A; experiment: EC50 is the cytotoxic concentration of compound required to reduce FM3A/TK- (Thymidine kinase deficient murine mammary carcinoma cells) cell viability by 50%.; format: functional, cell-based; conditions: Mus musculus; outline: as §1
[17] = Selectivity index of HIV-1 and HIV-2 with respect to MT-4 cells; format: functional, MT4
Outline: (§5)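 Selectivity index calculated as average CC50 divided by average EC50. Each average comes from two independent experiments, using HIV-1 (IIIB) and HIV-2 (ROD) in CEM or MT-4 cells.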

[18] = tested on: CCRF-CEM; experiment: 50% effective concentration of compound which is required to protect human CEM cells against HIV-2 induced giant cell formation.; format: functional, cell-based; outline: as §3
[19] = tested on: MT4; experiment: 50% effective concentration of compound which is required to protect human MT-4 cells against cytopathogenicity of HIV-2.; format: functional, cell-based
[20] = Selectivity index of HIV-1 and HIV-2 with respect to CEM cells; format: functional, CCRF-CEM; outline: as §5
[21] = Minimum cytotoxic concentration which causes microscopically detectable alteration of normal cell morphology after 2 days of incubation.; format: functional; conditions: 48 h
Outline: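 Uninfected E6SM cells exposed to compound for 2 days. Minimum concentration giving a microscopically detectable change in normal cell morphology recorded.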

[22] = tested on: HEL; experiment: 50% Minimum inhibitory concentration which is required to reduce cytopathogenicity induced by (G) strain of HSV-2 virus on human embryonic HEL cells.; format: functional; outline: as §2
[23] = tested on: HEL; experiment: 50% Minimum inhibitory concentration which is required to reduce cytopathogenicity induced by (KOS) strain of HSV-1 virus on human embryonic HEL cells.; format: functional; outline: as §2
[24] = tested on: E6SM; experiment: 50% Minimum inhibitory concentration which is required to reduce cytopathogenicity induced by Vaccinia virus (VV) on human E6SM cells.; format: functional; outline: as §2
[25] = tested on: E6SM; experiment: 50% Minimum inhibitory concentration which is required to reduce cytopathogenicity induced by (F) strain of HSV-1 virus on human E6SM cells.; format: functional; outline: as §2
[26] = tested on: CCRF-CEM; experiment: Cytotoxic concentration which is required to reduce human CEM cell viability by 50%.; format: functional; outline: as §4
[27] = tested on: FM3A; experiment: EC50 is the cytotoxic concentration of compound required to reduce FM3A/TK- HSV-1TK+ cell viability by 50%.; format: functional, cell-based; conditions: Mus musculus; outline: as §1
[28] = tested on: E6SM; experiment: 50% Minimum inhibitory concentration which is required to reduce cytopathogenicity induced by (KOS) strain of HSV-1 virus on human E6SM cells.; format: functional; outline: as §2
[29] = tested on: HEL; experiment: 50% Minimum inhibitory concentration which is required to reduce cytopathogenicity induced by TK-(B2006) strain of HSV-1 virus on human embryonic HEL cells.; format: functional; outline: as §2
[30] = tested on: E6SM; experiment: 50% Minimum inhibitory concentration which is required to reduce cytopathogenicity induced by (Mc Intyre) strain of HSV-1 virus on human E6SM cells.; format: functional; outline: as §2

CC(=O)O/N=C1/C[C@H](n2cc(C)c(=O)[nH]c2=O)O[C@@H]1CO.CC(=O)O/N=C1\C[C@H](n2cc(C)c(=O)[nH]c2=O)O[C@@H]1CO (racemic)
EC50 [1]: > 200 µg/mL
MIC [2]: 1 µg/mL
EC50 [3]: 1 µg/mL
EC50 [4]: 14 µg/mL
MIC [5]: 2 µg/mL
MIC [6]: 2.7 µg/mL
MIC [7]: > 200 µg/mL
CC50 [8]: > 200 µg/mL
MIC [9]: 20 µg/mL
CC50 [10]: 7.1 µg/mL
EC50 [11]: > 20 µg/mL
MIC [12]: 4 µg/mL
EC50 [13]: 19 µg/mL
MIC [14]: 70 µg/mL
EC50 [15]: 0.05 µg/mL
EC50 [16]: > 200 µg/mL
Selectivity index [17]: 182
EC50 [18]: 0.8 µg/mL
EC50 [19]: 0.05 µg/mL
Selectivity index [20]: 130
MCC [21]: 400 µg/mL
MIC [22]: 2.8 µg/mL
MIC [23]: 3.8 µg/mL
MIC [24]: 70 µg/mL
MIC [25]: 5 µg/mL
CC50 [26]: 104 µg/mL
EC50 [27]: > 200 µg/mL
MIC [28]: 0.9 µg/mL
MIC [29]: > 5 µg/mL
MIC [30]: 2 µg/mL
